Assay results: ChEMBL document CHEMBL4321879, “Novel Class of Colony-Stimulating Factor 1 Receptor Kinase Inhibitors Based on an o-Aminopyridyl Alkynyl Scaffold as Potential Treatment for Inflammatory Disorders” (J Med Chem, 2020)
The source made the active and inactive calls. No cut-off for these calls is given here.

Columns and labels:
[1] = biological target: Fibroblast growth factor receptor 1 (Homo sapiens, UniProt P11362); assay: Inhibition of recombinant human N-terminal GST-tagged FGFR1 (456 to 765 residues) expressed in baculovirus infected Sf21 insect cells using poly (Glu, Tyr)4:1 as substrate measured after 1 hr by ELISA
Outline: (§1)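 Recombinant kinase was incubated with compound in reaction buffer containing 5 μM ATP, in wells precoated with poly(Glu,Tyr) 4:1, for 1 h at 37 °C. Phosphorylation was detected by ELISA.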

Mus musculus = assay: Antiinflammatory activity in BALB/c mouse assessed as reduction in LPS-induced TNFalpha production at 20 to 40 mg/kg, po pretreated for 4 hrs followed by LPS-stimulation and measured after 1.5 hrs by ELISA; format: functional, organism-based
Outline: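 Female BALB/c mice, 8 weeks old, n = 6 per group, dosed orally at 20 or 40 mg/kg in 0.5% CMC-Na/0.25% Tween-80 4 h before ip LPS 5 mg/kg. Orbital-sinus blood was taken at 1.5 h (TNF-α) and 3 h (IL-6). Serum cytokines measured by ELISA. Mean ± SEM, one-way ANOVA with Dunnett's test.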

[2] = biological target: Platelet-derived growth factor receptor alpha (Homo sapiens) (UniProt P16234); assay: Inhibition of recombinant human N-terminal His6-tagged PDGFRalpha (550 to end residues) expressed in baculovirus infected Sf21 insect cells at 1000 nM using poly (Glu, Tyr)4:1 as substrate measured after 1 hr by ELISA relative to control
Outline: (§2)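 ELISA kinase assay: recombinant kinase added to wells precoated with poly(Glu,Tyr)4:1 and incubated with compound in reaction buffer containing 5 μM ATP, 37 °C for 1 h; wells then washed before antibody detection.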

[3] = biological target: Ephrin type-A receptor 2 (Homo sapiens) (UniProt P29317); assay: Inhibition of recombinant human N-terminal His6-tagged EphA2 (596 to 900 residues) expressed in baculovirus infected Sf21 insect cells at 1000 nM using poly (Glu, Tyr)4:1 as substrate measured after 1 hr by ELISA relative to control; outline: as §1
[4] = biological target: Fibroblast growth factor receptor 4 (Homo sapiens, UniProt P22455); assay: Inhibition of recombinant human N-terminal His6-tagged FGFR4 (442 to 755 residues) expressed in baculovirus infected Sf21 insect cells at 1000 nM using poly (Glu, Tyr)4:1 as substrate measured after 1 hr by ELISA relative to control; outline: as §2
[5] = biological target: Tyrosine-protein kinase BTK (Homo sapiens) (UniProt Q06187); assay: Inhibition of recombinant human full-length N-terminal His6-tagged BTK expressed in baculovirus infected Sf21 insect cells at 1000 nM using poly (Glu, Tyr)4:1 as substrate measured after 1 hr by ELISA relative to control; outline: as §2
[6] = biological target: Tyrosine-protein kinase ITK/TSK (Homo sapiens) (UniProt Q08881); assay: Inhibition of recombinant human N-terminal His6-tagged ITK (352 to 617 residues) expressed in baculovirus infected Sf21 insect cells at 1000 nM using poly (Glu, Tyr)4:1 as substrate measured after 1 hr by ELISA relative to control; outline: as §2
[7] = biological target: Activated CDC42 kinase 1 (Homo sapiens) (UniProt Q07912); assay: Inhibition of recombinant human N-terminal GST-tagged ACK1 (1 to 389 residues) expressed in baculovirus infected Sf21 insect cells at 1000 nM using poly (Glu, Tyr)4:1 as substrate measured after 1 hr by ELISA relative to control; outline: as §1
[8] = biological target: Vascular endothelial growth factor receptor 2 (Homo sapiens) (UniProt P35968); assay: Inhibition of recombinant human VEGFR2 (D1-7) expressed in Spodoptera frugiperda insect cells at 100 nM using poly (Glu, Tyr)4:1 as substrate measured after 1 hr by ELISA relative to control; outline: as §2
[9] = biological target: Vascular endothelial growth factor receptor 3 (Homo sapiens) (UniProt P35916); assay: Inhibition of recombinant VEGFR3 (unknown origin) at 100 nM using poly (Glu, Tyr)4:1 as substrate measured after 1 hr by ELISA relative to control; outline: as §1
[10] = biological target: Platelet-derived growth factor receptor alpha (Homo sapiens) (UniProt P16234); assay: Inhibition of recombinant human N-terminal His6-tagged PDGFRalpha (550 to end residues) expressed in baculovirus infected Sf21 insect cells at 100 nM using poly (Glu, Tyr)4:1 as substrate measured after 1 hr by ELISA relative to control; outline: as §2
c-KIT = c-KIT (Homo sapiens, UniProt P10721); assay: Inhibition of recombinant human N-terminal GST-tagged c-KIT (544 to end residues) expressed in baculovirus infected Sf21 insect cells at 100 nM using poly (Glu, Tyr)4:1 as substrate measured after 1 hr by ELISA relative to control; settings: probe poly (Glu, Tyr)4:1; outline: as §1
[11] = biological target: Proto-oncogene tyrosine-protein kinase Src (Homo sapiens) (UniProt P12931); assay: Inhibition of recombinant human full-length N-terminal His6-tagged Src expressed in Sf21 insect cells at 100 nM using poly (Glu, Tyr)4:1 as substrate measured after 1 hr by ELISA relative to control; outline: as §2
[12] = biological target: Insulin receptor (Homo sapiens) (UniProt P06213); assay: Inhibition of recombinant human N-terminal His6-tagged IR (1005 to 1310 residues) expressed in baculovirus infected Sf21 insect cells at 100 nM using poly (Glu, Tyr)4:1 as substrate measured after 1 hr by ELISA relative to control; outline: as §2
[13] = biological target: Vascular endothelial growth factor receptor 1 (Homo sapiens) (UniProt P17948); assay: Inhibition of recombinant human VEGFR1 expressed in Spodoptera frugiperda insect cells at 10 nM using poly (Glu, Tyr)4:1 as substrate measured after 1 hr by ELISA relative to control; outline: as §2
[14] = Elimination half life in Sprague-Dawley rat at 5 mg/kg, po administered via gavage by LC-MS/MS analysis; format: ADME, organism-based; settings: in vivo, read-out: beta t1/2 (converted)
Outline: (§3)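 Male SD rats (200 ± 20 g) were fasted 12 h with free access to water, n = 3 per group. One group received 2 mg/kg iv in DMSO/EtOH/PEG300/saline (5/5/40/50). The other received 5 mg/kg by oral gavage in DMSO/HPMC (5/95). Femoral-vein plasma was taken at 15–1440 min, methanol-precipitated with internal standard, and measured by LC–MS/MS. Noncompartmental analysis; AUC by trapezoidal method.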

[15] = MRT (infinity) in Sprague-Dawley rat at 5 mg/kg, po administered via gavage by LC-MS/MS analysis; format: ADME, organism-based; settings: in vivo
Outline: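 Male SD rats (200 ± 20 g), fasted 12 h, n = 3; oral gavage 5 mg/kg in DMSO/HPMC (5/95). Femoral vein blood at 15–1440 min; plasma precipitated with methanol plus internal standard, LC–MS/MS; noncompartmental analysis, Tmax observed directly, MRT = AUMC/AUC.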

[16] = Elimination half life in Sprague-Dawley rat at 2 mg/kg, iv administered […] by LC-MS/MS analysis; format: ADME, organism-based; settings: in vivo, read-out: beta t1/2 (converted); outline: as §3
[17] = AUC (0 to t) in Sprague-Dawley rat at 2 mg/kg, iv administered […] by LC-MS/MS analysis; format: ADME, organism-based; settings: in vivo; outline: as §3

Chain of Platelet-derived growth factor receptor alpha (Homo sapiens) (P16234 whole entry): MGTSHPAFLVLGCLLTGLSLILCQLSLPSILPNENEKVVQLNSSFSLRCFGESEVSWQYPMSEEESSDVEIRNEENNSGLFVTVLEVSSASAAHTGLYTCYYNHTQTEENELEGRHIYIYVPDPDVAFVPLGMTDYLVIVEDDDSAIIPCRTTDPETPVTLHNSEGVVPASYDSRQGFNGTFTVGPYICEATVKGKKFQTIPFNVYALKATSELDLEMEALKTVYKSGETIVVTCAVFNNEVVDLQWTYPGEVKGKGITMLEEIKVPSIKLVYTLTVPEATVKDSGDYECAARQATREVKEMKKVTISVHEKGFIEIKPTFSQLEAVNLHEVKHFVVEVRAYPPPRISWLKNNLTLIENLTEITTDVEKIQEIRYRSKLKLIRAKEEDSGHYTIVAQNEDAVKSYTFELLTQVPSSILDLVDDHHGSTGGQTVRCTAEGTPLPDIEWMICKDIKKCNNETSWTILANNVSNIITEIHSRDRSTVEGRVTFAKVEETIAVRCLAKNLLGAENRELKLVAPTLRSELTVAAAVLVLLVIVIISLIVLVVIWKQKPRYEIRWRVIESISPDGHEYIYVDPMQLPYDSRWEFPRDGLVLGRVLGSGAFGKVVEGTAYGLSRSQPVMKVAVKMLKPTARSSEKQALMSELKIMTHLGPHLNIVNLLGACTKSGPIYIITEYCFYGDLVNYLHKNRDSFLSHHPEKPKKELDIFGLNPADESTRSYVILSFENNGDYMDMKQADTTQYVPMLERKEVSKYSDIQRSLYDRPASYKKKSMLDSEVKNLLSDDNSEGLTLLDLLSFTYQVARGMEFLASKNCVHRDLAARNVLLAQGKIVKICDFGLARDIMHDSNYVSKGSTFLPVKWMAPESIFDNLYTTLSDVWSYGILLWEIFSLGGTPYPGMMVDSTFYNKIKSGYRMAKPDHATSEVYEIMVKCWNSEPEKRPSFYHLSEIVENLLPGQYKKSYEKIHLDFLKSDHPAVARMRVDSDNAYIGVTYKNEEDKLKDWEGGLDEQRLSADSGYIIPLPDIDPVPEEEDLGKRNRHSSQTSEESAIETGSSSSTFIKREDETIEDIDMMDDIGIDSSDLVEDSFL
Chain of Insulin receptor (Homo sapiens) (P06213 28-758 limits assumed): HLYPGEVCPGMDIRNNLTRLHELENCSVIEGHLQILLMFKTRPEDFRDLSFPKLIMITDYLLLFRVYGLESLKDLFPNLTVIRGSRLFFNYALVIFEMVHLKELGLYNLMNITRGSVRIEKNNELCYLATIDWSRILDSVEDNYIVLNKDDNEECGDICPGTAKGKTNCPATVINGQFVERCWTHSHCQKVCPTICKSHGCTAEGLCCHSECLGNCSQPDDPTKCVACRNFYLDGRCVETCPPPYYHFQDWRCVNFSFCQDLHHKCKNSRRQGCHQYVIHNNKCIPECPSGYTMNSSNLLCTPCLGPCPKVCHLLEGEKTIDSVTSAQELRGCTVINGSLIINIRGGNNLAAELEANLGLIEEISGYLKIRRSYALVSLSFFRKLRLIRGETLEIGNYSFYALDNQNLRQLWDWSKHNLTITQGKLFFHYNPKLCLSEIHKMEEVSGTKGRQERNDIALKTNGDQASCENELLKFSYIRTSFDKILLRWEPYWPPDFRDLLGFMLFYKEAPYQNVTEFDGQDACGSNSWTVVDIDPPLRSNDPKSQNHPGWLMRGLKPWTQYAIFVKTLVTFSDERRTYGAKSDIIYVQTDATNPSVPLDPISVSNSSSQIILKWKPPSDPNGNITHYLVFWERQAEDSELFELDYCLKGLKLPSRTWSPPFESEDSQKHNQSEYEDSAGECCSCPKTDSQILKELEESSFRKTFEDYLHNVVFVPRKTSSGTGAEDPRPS
Chain of Insulin receptor (Homo sapiens) (P06213 763-1382 limits assumed): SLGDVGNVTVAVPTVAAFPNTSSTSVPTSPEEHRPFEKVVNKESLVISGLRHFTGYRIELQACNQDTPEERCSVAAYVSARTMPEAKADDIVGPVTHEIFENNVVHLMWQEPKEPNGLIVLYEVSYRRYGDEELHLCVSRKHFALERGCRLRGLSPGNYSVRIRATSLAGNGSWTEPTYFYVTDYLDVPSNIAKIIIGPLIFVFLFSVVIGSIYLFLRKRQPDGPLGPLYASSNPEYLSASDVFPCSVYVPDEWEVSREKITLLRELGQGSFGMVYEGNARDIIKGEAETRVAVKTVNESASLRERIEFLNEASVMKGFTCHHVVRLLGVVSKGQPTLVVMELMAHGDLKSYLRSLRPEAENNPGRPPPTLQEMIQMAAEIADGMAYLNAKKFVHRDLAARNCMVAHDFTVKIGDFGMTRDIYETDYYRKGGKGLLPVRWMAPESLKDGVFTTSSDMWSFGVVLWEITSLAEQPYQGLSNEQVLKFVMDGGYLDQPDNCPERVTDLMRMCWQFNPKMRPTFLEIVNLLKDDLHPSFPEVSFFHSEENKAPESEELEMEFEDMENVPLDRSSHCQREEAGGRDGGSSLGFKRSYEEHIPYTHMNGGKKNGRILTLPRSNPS
Chain of Tyrosine-protein kinase ITK/TSK (Homo sapiens) (Q08881 whole entry, the tested form may be a part): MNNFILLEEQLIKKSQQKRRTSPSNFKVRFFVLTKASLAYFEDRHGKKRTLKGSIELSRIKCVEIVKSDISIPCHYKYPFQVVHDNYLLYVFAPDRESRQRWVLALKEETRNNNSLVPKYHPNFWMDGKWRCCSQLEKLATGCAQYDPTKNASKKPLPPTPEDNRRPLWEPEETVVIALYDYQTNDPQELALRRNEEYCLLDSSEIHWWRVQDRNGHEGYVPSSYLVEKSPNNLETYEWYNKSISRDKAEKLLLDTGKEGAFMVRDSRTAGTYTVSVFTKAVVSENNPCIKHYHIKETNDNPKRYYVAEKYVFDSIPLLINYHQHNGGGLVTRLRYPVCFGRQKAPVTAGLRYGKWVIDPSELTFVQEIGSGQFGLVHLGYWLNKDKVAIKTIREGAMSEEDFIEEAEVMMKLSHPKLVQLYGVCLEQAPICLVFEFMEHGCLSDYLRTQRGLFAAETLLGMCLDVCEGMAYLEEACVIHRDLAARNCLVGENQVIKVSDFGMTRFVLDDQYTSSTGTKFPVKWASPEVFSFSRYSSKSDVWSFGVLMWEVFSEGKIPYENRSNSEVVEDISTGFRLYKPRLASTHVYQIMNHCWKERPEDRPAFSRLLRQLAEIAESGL
Chain of Fibroblast growth factor receptor 1 (P11362 whole entry, the tested form may be a part): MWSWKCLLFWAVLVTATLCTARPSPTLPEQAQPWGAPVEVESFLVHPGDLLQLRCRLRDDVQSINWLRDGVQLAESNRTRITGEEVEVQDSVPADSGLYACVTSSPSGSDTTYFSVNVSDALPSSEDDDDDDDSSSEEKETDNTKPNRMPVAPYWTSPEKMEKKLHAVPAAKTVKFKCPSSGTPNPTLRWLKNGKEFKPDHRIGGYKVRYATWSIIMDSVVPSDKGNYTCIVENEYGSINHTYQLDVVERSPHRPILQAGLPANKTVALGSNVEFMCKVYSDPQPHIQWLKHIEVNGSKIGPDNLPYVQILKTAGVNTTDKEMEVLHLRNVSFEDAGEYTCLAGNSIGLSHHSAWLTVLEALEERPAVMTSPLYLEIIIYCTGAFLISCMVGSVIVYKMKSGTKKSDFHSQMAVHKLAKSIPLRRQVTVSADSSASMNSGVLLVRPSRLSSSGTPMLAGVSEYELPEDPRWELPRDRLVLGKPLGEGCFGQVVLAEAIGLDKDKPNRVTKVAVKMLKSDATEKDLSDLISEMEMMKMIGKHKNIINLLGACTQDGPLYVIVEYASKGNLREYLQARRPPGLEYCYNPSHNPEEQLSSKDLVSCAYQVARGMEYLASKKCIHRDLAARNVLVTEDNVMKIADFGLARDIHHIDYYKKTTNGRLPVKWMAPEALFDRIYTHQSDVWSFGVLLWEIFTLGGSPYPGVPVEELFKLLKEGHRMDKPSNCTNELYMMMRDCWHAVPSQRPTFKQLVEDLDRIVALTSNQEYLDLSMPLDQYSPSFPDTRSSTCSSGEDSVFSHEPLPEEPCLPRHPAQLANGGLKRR
Chain of c-KIT (P10721 whole entry): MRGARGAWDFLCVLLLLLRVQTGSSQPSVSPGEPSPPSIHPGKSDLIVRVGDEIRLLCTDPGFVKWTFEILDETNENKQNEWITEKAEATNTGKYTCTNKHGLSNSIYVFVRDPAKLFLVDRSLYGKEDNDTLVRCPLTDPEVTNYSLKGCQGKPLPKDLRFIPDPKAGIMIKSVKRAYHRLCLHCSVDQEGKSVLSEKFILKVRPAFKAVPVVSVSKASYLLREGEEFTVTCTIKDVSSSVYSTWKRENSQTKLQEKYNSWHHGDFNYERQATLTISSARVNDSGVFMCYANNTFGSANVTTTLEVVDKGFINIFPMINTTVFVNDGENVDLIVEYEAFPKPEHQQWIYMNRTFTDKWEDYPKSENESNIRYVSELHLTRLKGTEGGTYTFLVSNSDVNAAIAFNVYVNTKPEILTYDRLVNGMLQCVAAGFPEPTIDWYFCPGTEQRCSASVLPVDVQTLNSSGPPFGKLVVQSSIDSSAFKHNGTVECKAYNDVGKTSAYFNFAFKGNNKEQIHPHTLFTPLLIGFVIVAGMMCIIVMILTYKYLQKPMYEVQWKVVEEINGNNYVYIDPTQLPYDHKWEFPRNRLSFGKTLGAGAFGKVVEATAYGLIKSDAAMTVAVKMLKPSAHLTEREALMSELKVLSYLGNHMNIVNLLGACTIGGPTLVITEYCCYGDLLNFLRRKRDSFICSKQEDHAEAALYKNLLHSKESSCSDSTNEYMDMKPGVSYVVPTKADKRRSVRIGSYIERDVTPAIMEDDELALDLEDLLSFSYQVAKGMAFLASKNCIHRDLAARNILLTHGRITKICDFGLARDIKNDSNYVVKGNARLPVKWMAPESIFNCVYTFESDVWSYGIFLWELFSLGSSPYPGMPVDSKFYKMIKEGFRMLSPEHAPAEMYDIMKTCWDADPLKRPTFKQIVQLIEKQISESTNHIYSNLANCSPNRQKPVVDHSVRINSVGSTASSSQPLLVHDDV

- IC50 [1]: > 1000 nM
- inhibition [2]: 92.6%
- inhibition [3]: 92.3%
- inhibition [4]: 7.4%
- inhibition [5]: 8%
- inhibition [6]: 7.4%
- inhibition [7]: 30.9%
- inhibition [8]: 83.6%
- inhibition [9]: 69.4%
- inhibition [10]: 83.9%
- inhibition at 1 h, 0.1 µM (c-KIT): 100%
- inhibition [11]: 61.7%
- inhibition [12]: 2.1%
- inhibition [13]: 36.2%
- half-life [14]: 2.21 h
- MRT inf [15]: 5.42 h
- half-life [16]: 3.33 h
- AUC(0-t) [17]: 729 ng·h/mL
SMILES: Cc1ccc(C(=O)Nc2ccc(Cl)cc2)cc1C#Cc1cc(-c2cnn(C)c2)cnc1N
- Activity (Mus musculus): Active
